KCC2 mod: KCC2 (human) Cl- transport modulation; Q9H2X9; B-score of Tl+ flux slope (higher = more flux/activation; lower = inhibition) at 10 µM; KCC2 cells, thallium flux FluoZin-2 fluorescence; hit rate 2.2% among 190,000;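 active means thallium flux slope and its plate-corrected score both differing from the plate sample mean at a set confidence after two filtering rounds, in either direction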;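 further: slope of fluorescence scaled to starting intensity during 10 to 20 s after thallium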
Lmaj promast: inhibitors of Leishmania major promastigote growth; Leishmania major promastigotes, resazurin fluorescence viability; inhibition, % at 10 µM; hit rate 9% among 200,000; AID 1063; in the data active means inhibition above about 50%;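 further: promastigotes grown with compound for 44 hours at 28 °C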
Diaphorase inh: counter-screen for diaphorase-based assays: diaphorase inhibitors and chemical oxidizers. diaphorase resazurin-to-resorufin fluorescence, NADH, 16 min; bacterial (C. kluyveri) enzyme, not human. inhibition, % at 20 µM. hit rate 0.69% among 190,000. AID 1217;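 active means primary screen inhibition at 20 µM above a set limit, cut at about 50% in these data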;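 further: plate controls were DMSO with full reaction for no effect and wells lacking NADH for full effect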
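Test system: bacterial diaphorase enzyme (C. kluyveri); Quantity: 0.14 U/mL diaphorase, enzyme working solution; Times: reaction incubation of 16 min at room temperature; Measured by: fluorescence of resorufin formed from resazurin, Ex 544/Em 590 nm; Benchmarks: positive control minus NADH, DMSO neutral control.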
Diaphorase act: activates diaphorase or chemically reduces, flagging diaphorase assay artifacts; Diaphorase/resazurin coupled assay, resorufin fluorescence, 16 min; hits give high values; 1 = vehicle wells, 0 = NADH-free wells; activation factor at 20 µM; hit rate 0.005% among 190,000;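 active means diaphorase activity raised at least twofold by the compound at 20 µM; inactive means activation factor below 2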
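Test system: Clostridium kluyveri diaphorase, purified enzyme. Buffer or medium: 50 mM HEPES pH 7.4 buffer plus MgCl2 and Tween 20. Also added: 0.114 mM NADH and 0.1 mM resazurin, final amounts. Dosing: compound 20 µM once, DMSO 1%. Schedule: 16 min enzyme reaction, ambient temperature. Detection: fluorescence of resorufin, 544 nm excitation, 590 nm emission.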
WT yeast gro inh: growth inhibition of WT yeast, mitochondrial fusion screen. mitochondrial fusion phenotypic screen, WT strain. inhibition, % at 10 µM. hit rate 2.1% among 190,000. AID 1362; in the data active means inhibition above about 58%; tested in S. cerevisiae
ROMK mod: modulates human ROMK potassium channel activity. Tet-inducible ROMK, thallium flux fluorescence; actives lie on both sides. B-score at 10 µM. hit rate 2% among 130,000;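 active means signal ratio slope over the read window, or its plate-corrected B-score, at least 3 SD from the plate mean, either direction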;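 further: B-score of the F/F0 ratio slope over 7 to 12 s after thallium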
Target sequence (P48048 whole entry, looked up): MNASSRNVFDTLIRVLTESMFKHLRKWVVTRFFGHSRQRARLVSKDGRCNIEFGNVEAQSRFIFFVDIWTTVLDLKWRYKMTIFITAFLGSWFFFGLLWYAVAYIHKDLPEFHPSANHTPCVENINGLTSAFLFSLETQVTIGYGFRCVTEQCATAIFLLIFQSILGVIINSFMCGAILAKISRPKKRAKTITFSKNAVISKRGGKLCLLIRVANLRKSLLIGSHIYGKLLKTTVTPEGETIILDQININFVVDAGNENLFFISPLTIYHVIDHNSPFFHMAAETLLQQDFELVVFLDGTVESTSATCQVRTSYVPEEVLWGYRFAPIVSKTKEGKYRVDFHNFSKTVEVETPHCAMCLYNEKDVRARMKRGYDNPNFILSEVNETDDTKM
ROMK retest: confirmation of human ROMK potassium channel modulators | shares compounds with ROMK mod | ROMK thallium flux, fluorescence ratio; hits give low values | normalized thallium flux (F/F0 slope) at 10 µM | hit rate 54% among 3,000 | AID 1917;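 active means Flux at 10 µM at least 3 SD below or above vehicle control mean in one or both replicates; inconclusive means no clear call, values can overlap the other calls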
Starred values were filed as active, the others as inactive; i = inactive; ? = inconclusive; . = no result given. Most compounds without a hit are left out; they make up all but 12% or so of the library.

SMILES | KCC2 mod | Lmaj promast | Diaphorase inh | Diaphorase act | WT yeast gro inh | ROMK mod | ROMK retest
NC(=O)c1cccc(CC(=O)c2ccccc2)c1 | 0.031 | . | . | . | . | 0.22 | .
Cc1cccc(N2C(=O)C3C4CC(=O)C(c5ccccc54)C3C2=O)c1C (stereo not given) | 0.38 | -4 | -14 | 1.1 | -3 | -0.32 | .
COCCCN1CN(S(=O)(=O)c2cccs2)c2nc3ccccc3nc21 | -0.06 | . | . | . | . | -0.24 | .
CCOC(=O)C1CCN(C(=O)COc2ccc([N+](=O)[O-])cc2)CC1 | -0.68 | 1 | -14 | 1.1 | 0 | -1.4 | .
CCc1cc(/C(Cc2csc(C)n2)=N/O)c(O)cc1O | -0.77 | 3 | 19 | 0.8 | -28 | -3.3* | 0.067*
CCOC(=O)c1c2ccc(OCC(=O)NN)cc2n2ccccc12 | -3.7 | 6 | 64* | 0.4 | -15 | -2.8* | 0.055*
c1ccc2nc3c(cc2c1)CCCCC3 | 1 | . | . | . | . | . | 0.074
CC1CCCC(C)N1NC(=S)Nc1ccc(OC(F)F)cc1 (stereo not given) | 0.92 | -4 | -9 | 1.1 | 12 | -1.1 | .
CCC[N+](CC#Cc1ccccc1)(CCC)CC(=O)OC | 0.57 | -6 | 7 | 0.9 | -17 | 0.26 | .
Cc1ccc(S(=O)(=O)Nc2cc(NC(=O)CN3CCOCC3)ccc2Cl)cc1 | 0.052 | -4 | -3 | 1 | . | . | 0.088
O=C(/C=C/c1ccc(Br)cc1)c1ccco1 | -0.29 | 89* | 0 | 1 | 11 | -5.4* | ?
COc1ccc(CCN(CC(=O)NC(C)(C)C)C(=O)Cn2nnc(-c3ccc(C)o3)n2)cc1OC | -0.027 | -9 | 2 | 1 | 0 | 0.24 | .
CCC(C)NC(=O)c1ccccc1NC(=O)C1COc2ccccc2O1 (stereo not given) | -1.4 | 9 | -4 | 1 | -6 | -0.74 | .
COc1cc(C(=O)N2CCN(c3ncnc4sc(C)c(C)c34)CC2)cc(OC)c1OC | -1.1 | -5 | 17 | 0.8 | 21 | . | 0.077
C#CC[N+]1(CC#Cc2cccc(C)c2)CCCCC1 | 0.27 | 9 | 4 | 1 | 8 | -1.6 | .
COc1ccccc1OCCn1c(C(C)O)nc2ccccc21 (stereo not given) | -0.0051 | -1 | 12 | 0.9 | 44 | -4.9* | 0.066*
N#Cc1cc(C(=O)c2cc(F)ccc2O)cn(-c2nccs2)c1=O | i | -12 | 31 | 0.7 | 2 | -5* | 0.03*
O=C(CN(C(=O)CSc1nc2ccccc2o1)c1cccc(F)c1)NC1CCCCC1 | -1.2 | 3 | 4 | 1 | 12 | . | .
COc1ccc(/C(C)=C2\SC(=S)N(CCC(=O)O)C2=O)cc1 | . | -4 | 7 | 0.9 | 5 | 3.1* | 0.076
CSc1nc(Cc2ccccc2)nc2ccccc12 | 0.011 | 1 | 23 | 0.8 | 37 | 0.91 | .
O=[N+]([O-])c1ccc(C[n+]2cccc3c4ccccc4ccc32)cc1 | -0.0043 | 4 | -1 | 1 | 37 | 0.78 | .
CC1=C(C(=O)OC(C)C)C(c2ccccc2)NC(=S)N1C (stereo not given) | 0.63 | 12 | 12 | 0.9 | -16 | 1.1 | .
O=C(CSc1ncccc1C(=O)O)NC12CC3CC(CC(C3)C1)C2 | -0.24 | -5 | 6 | 0.9 | -11 | 0.049 | .
CC(C)(C)C1CC=C2C(C#N)=C(N)C(C#N)(C#N)C(c3cccs3)C2C1 (stereo not given) | 0.51 | 33 | 24 | 0.8 | . | -3* | 0.055*
COc1ccc(NC(=O)C2CCC(CNS(=O)(=O)c3cccs3)CC2)cc1 (stereo not given) | -0.17 | -8 | 5 | 1 | 5 | 0.081 | .
SMILES | KCC2 mod | Lmaj promast | Diaphorase inh | Diaphorase act | WT yeast gro inh | ROMK mod | ROMK retest
CC(=O)NC(Cc1ccccc1)C(=O)OCC(=O)c1ccccc1 (stereo not given) | -1.4 | -4 | 6 | 0.9 | -2 | 0.69 | .
Cc1nn2c(NCCCN(C)C)c3c(nc2c1-c1ccccc1)CCCC3 | 1 | . | . | . | . | . | .
CCOC(=O)/C(C#N)=C/c1c(Oc2cccc(C)c2)nc2c(C)cccn2c1=O | 0.11 | 1 | 4 | 1 | 1 | 2.3 | .
COc1ccccc1Nc1ncnc2nc[nH]c12 | 0.14 | -2 | 18 | 0.8 | 70* | 4* | 0.084
O=C(Nc1cccc(-c2nnc(-c3ccccc3)o2)c1)c1ccc(Br)o1 | . | 3 | 15 | 0.9 | 44 | -1.2 | 0.065*
CCOC(=O)c1c(C)[nH]c2cc(Br)c(O)cc12 | -0.008 | 17 | 28 | 0.7 | -1 | 0.15 | .
CCC[N+](CC#Cc1ccccc1)(CCC)CC(=O)c1ccc(Cl)cc1 | -1 | 100* | 1 | 1 | 3 | -3* | 0.063*
Cc1cc(C(=O)CSc2nnnn2-c2ccc(O)cc2)c(C)n1Cc1ccc2c(c1)OCO2 | -0.99 | 17 | 28 | 0.7 | 22 | . | ?
CCCCOc1ccc(S(=O)(=O)NCc2csc(C)n2)cc1 | -0.29 | 1 | 18 | 0.8 | 1 | -2.3* | 0.067*
COc1ccc(OC)c(C(=O)c2ccc(C(=O)c3cc(OC)ccc3OC)cc2)c1 | -0.45 | -2 | 21 | 0.8 | -1 | . | .
CCn1ccnc1CN(C)Cc1nc(-c2ccccc2)no1 | -0.36 | -4 | -23 | 1.2 | 4 | 1.3 | .
CCOc1ccc(NC(=S)Nc2ccc(OCC)cc2)cc1 | 0.44 | -4 | 15 | 0.9 | 7 | 0.15 | .
O=C(/C=C/c1ccc(F)cc1)N1CCN(S(=O)(=O)/C=C/c2ccccc2)CC1 | 0.38 | -2 | -13 | 1.1 | -3 | 3* | 0.078
O=[N+]([O-])c1ccc(S(=O)(=O)N2CCN(Cc3c[nH]c4ccccc34)CC2)cc1 | 0.16 | 11 | 19 | 0.8 | 9 | -2.7* | 0.056*
COc1ccc(C(=O)NCc2c(CC(C)C)oc(C)c2C(=O)O)cc1 | -0.46 | -6 | 13 | 0.9 | -18 | . | 0.076
CC(NC(=O)c1ccccc1)c1nc2ccccc2n1Cc1ccc(C#N)cc1 (stereo not given) | -0.17 | 19 | 13 | 0.9 | -8 | 1.5 | .
Cc1oc2cc(O)ccc2c(=O)c1-c1nncn1-c1ccccc1 | -0.11 | -8 | 19 | 0.8 | 6 | -4.6* | 0.049*
Cc1ccc(C(=O)NC(=S)N2CCN(c3ccc([N+](=O)[O-])cc3)CC2)cc1 | 2.8 | -8 | 16 | 0.8 | -2 | . | .
O=c1[nH]c(Nc2ccccc2)cc2ccccc12 | . | 30 | 10 | 0.9 | -2 | -3.3* | 0.064*
COc1ccc(OCC(=O)Nc2sc3c(c2C(=O)NCC2CCCO2)CCC3)cc1 (stereo not given) | . | -4 | 9 | 0.9 | 4 | . | .
O=C(CNC(=O)c1cccs1)OCC(=O)c1ccccc1Cl | -0.52 | -9 | 5 | 0.9 | 2 | -0.37 | .
